Experimental data from ChEMBL document CHEMBL2321826, “Synthesis and antibacterial evaluation of rhodanine-based 5-aryloxy pyrazoles against selected methicillin resistant and quinolone-resistant Staphylococcus aureus (MRSA and QRSA)” (Eur J Med Chem, 2013).
Converted amounts (≈) assume the structure as drawn.

What was measured:
Staphylococcus aureus [1] = assay: Antibacterial activity against methicillin-resistant Staphylococcus aureus assessed as bacterial growth inhibition measured during 24 hrs incubation at 37 degC by two-fold serial dilution technique; type: functional
In short: (§1)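 Clinical isolates grown to mid-log phase in Mueller-Hinton broth, diluted 1000-fold, inoculated at 10⁵ CFU/mL in MHB in 96-well microtiter plates. Two-fold serial dilutions gave final concentrations of […]. Oxacillin and norfloxacin were the positive controls. Growth was read as absorbance at 650 nm. MIC is the lowest concentration giving complete growth inhibition.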

HeLa [2] = assay: Cytotoxicity against human HeLa cells assessed as cell growth inhibition at 2 ug/ml measured after 48 hrs by MTT assay; type: cell-based
HeLa [3] = assay: Cytotoxicity against human HeLa cells assessed as cell growth inhibition measured after 48 hrs by MTT assay; type: cell-based
In short: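 HeLa cells grown in DMEM with 10% FBS and penicillin-streptomycin (100 U/mL) at 37 °C in 5% CO2. Cells were split with trypsin at 80-90% confluence and used at passage 3. About 1×10⁴ cells/well were seeded and left overnight to attach. Cells were exposed to compounds for 48 h, then given MTT (5 mg/mL in PBS stock) for 4 h. Medium was removed and formazan read.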

Staphylococcus aureus [4] = assay: Antibacterial activity against quinolone-resistant Staphylococcus aureus CCARM 3519 assessed as bacterial growth inhibition measured during 24 hrs incubation at 37 degC by two-fold serial dilution technique; type: functional; details: CCARM 3519, 24 h; in short: as §1
Staphylococcus aureus [5] = assay: Antibacterial activity against quinolone-resistant Staphylococcus aureus CCARM 3505 assessed as bacterial growth inhibition measured during 24 hrs incubation at 37 degC by two-fold serial dilution technique; type: functional; details: CCARM 3505, 24 h; in short: as §1
Staphylococcus aureus [6] = assay: Antibacterial activity against methicillin-resistant Staphylococcus aureus CCARM 3506 assessed as bacterial growth inhibition measured during 24 hrs incubation at 37 degC by two-fold serial dilution technique; type: functional; details: CCARM 3506, 24 h; in short: as §1
Staphylococcus aureus [7] = assay: Antibacterial activity against methicillin-resistant Staphylococcus aureus CCARM 3167 assessed as bacterial growth inhibition measured during 24 hrs incubation at 37 degC by two-fold serial dilution technique; type: functional; details: CCARM 3167, 24 h; in short: as §1
HeLa [8] = assay: Cytotoxicity against human HeLa cells assessed as cell growth inhibition at 4 ug/ml measured after 48 hrs by MTT assay; type: cell-based
Staphylococcus aureus [9] = assay: Ratio of oxacillin MIC to compound MIC for Staphylococcus aureus CCARM 3167; type: functional
Staphylococcus aureus [10] = assay: Ratio of norfloxacin MIC to compound MIC for Staphylococcus aureus CCARM 3167; type: functional
HeLa [11] = assay: Cytotoxicity against human HeLa cells assessed as cell growth inhibition at 1 ug/ml measured after 48 hrs by MTT assay; type: cell-based

Row | SMILES | MIC (Staphylococcus aureus [1]) [µg/mL] | Activity (HeLa [2]) | IC50 (HeLa [3]) [µg/mL] | MIC (Staphylococcus aureus [4]) [µg/mL] | MIC (Staphylococcus aureus [5]) [µg/mL] | MIC (Staphylococcus aureus [6]) [µg/mL] | MIC (Staphylococcus aureus [7]) [µg/mL] | Activity (HeLa [8]) | Ratio (Staphylococcus aureus [9]) | Ratio (Staphylococcus aureus [10]) | Activity (HeLa [11])
1 | O=C(O)CN1C(=O)/C(=C/c2cn(-c3ccccc3)nc2-c2ccc(Cl)cc2Cl)SC1=S | 4 (≈ 8.16 µM) |  |  |  |  |  |  |  |  |  | 
2 | Cc1nn(-c2ccccc2)c(Oc2ccc(Br)cc2)c1/C=C1\SC(=S)N([C@@H](CC(C)C)C(=O)O)C1=O |  | Non-toxic | 12.3 (≈ 21 µM) | 4 (≈ 6.82 µM) | 4 (≈ 6.82 µM) | 4 (≈ 6.82 µM) | 4 (≈ 6.82 µM) |  |  |  | 
3 | Cc1nn(-c2ccccc2)c(Oc2ccc(Cl)cc2Cl)c1/C=C1\SC(=S)N([C@H](C(=O)O)C(C)C)C1=O |  |  | 10.4 (≈ 18.5 µM) | 4 (≈ 7.11 µM) | 4 (≈ 7.11 µM) | 4 (≈ 7.11 µM) | 4 (≈ 7.11 µM) | Non-toxic |  |  | 
4 | CCC(C)[C@@H](C(=O)O)N1C(=O)/C(=C/c2c(C)nn(-c3ccccc3)c2Oc2ccc(Cl)cc2Cl)SC1=S (stereo not given in full) |  |  | 6.43 (≈ 11.2 µM) | 2 (≈ 3.47 µM) | 2 (≈ 3.47 µM) | 1 (≈ 1.73 µM) | 1 (≈ 1.73 µM) |  | 64 | 8 | Non-toxic
5 | Cc1nn(-c2ccccc2)c(Oc2c(Cl)cccc2Cl)c1/C=C1\SC(=S)N(CC(=O)O)C1=O |  |  |  | 32 (≈ 61.5 µM) | 32 (≈ 61.5 µM) | 32 (≈ 61.5 µM) | 32 (≈ 61.5 µM) |  |  |  | 
6 | Cc1nn(-c2ccccc2)c(Oc2ccc(Cl)cc2Cl)c1/C=C1\SC(=S)N(CC(=O)O)C1=O |  |  |  | 8 (≈ 15.4 µM) | 8 (≈ 15.4 µM) | 8 (≈ 15.4 µM) | 4 (≈ 7.69 µM) |  |  |  | 
7 | Cc1nn(-c2ccccc2)c(Oc2ccccc2Cl)c1/C=C1\SC(=S)N(CC(=O)O)C1=O |  |  |  | 16 (≈ 32.9 µM) | 32 (≈ 65.8 µM) | 16 (≈ 32.9 µM) | 16 (≈ 32.9 µM) |  |  |  | 
8 | Cc1nn(-c2ccccc2)c(Oc2cccc(Cl)c2)c1/C=C1\SC(=S)N(CC(=O)O)C1=O |  |  |  | 16 (≈ 32.9 µM) | 8 (≈ 16.5 µM) | 16 (≈ 32.9 µM) | 16 (≈ 32.9 µM) |  |  |  | 
9 | CCn1cc(C(=O)O)c(=O)c2cc(F)c(N3CCNCC3)cc21 [NORFLOXACIN] |  |  |  | > 64 | > 64 | 4 (≈ 12.5 µM) | 8 (≈ 25.1 µM) |  |  |  | 
10 | Cc1onc(-c2ccccc2)c1C(=O)N[C@@H]1C(=O)N2[C@@H]1SC(C)(C)[C@@H]2C(=O)O [OXACILLIN] |  |  |  | 1 (≈ 2.49 µM) | 1 (≈ 2.49 µM) | > 64 | > 64 |  |  |  | 
